Measured values published in ChEMBL document CHEMBL1153056, “Identification of MK-1925: a selective, orally active and brain-penetrable opioid receptor-like 1 (ORL1) antagonist” (Bioorg Med Chem Lett, 2009).

Assays:
Nociceptin receptor [1] = molecular target: T1, Nociceptin receptor (Homo sapiens, UniProt P41146); experiment: Displacement of [125I]Tyr14-NC/OFQ from ORL1 receptor
[2] = Distribution coefficient, log D at pH 7.4 by shake-flask method; type: physicochemical; conditions: octanol/water
Nociceptin receptor [3] = molecular target: T1, Nociceptin receptor; experiment: Antagonist activity at ORL1 receptor by [35S]GTPgammaS binding assay; type: functional
[4] = Metabolic stability in cryopreserved human hepatocytes after 30 mins; type: ADME, cell-based, Hepatocyte; conditions: read-out: Stability
Mus musculus [5] = experiment: Plasma concentration in mouse at 3 mg/kg, po; type: ADME, organism-based; design: dose 3 mg/kg, route oral; conditions: in vivo
How it was run: (§1)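 Mice dosed orally at 3, 10 or 30 mg/kg. Plasma and brain were sampled 60 min after dosing. Brain level is given as nmol/g brain, and the brain/plasma ratio was derived.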

Mus musculus [6] = experiment: Plasma concentration in mouse at 10 mg/kg, po; type: ADME, organism-based; design: dose 10 mg/kg, route oral; conditions: in vivo; how it was run: as §1
Mus musculus [7] = experiment: Plasma concentration in mouse at 30 mg/kg, po; type: ADME, organism-based; design: dose 30 mg/kg, route oral; conditions: in vivo; how it was run: as §1
Brain [8] = experiment: Drug level in mouse brain assessed per gram of tissue at 3 mg/kg, po after 60 mins; type: ADME, organism-based; design: dose 3 mg/kg, route oral; conditions: in vivo, 1 h; how it was run: as §1
Brain [9] = experiment: Drug level in mouse brain assessed per gram of tissue at 10 mg/kg, po after 60 mins; type: ADME, organism-based; design: dose 10 mg/kg, route oral; conditions: in vivo, 1 h; how it was run: as §1
Brain [10] = experiment: Drug level in mouse brain assessed per gram of tissue at 30 mg/kg, po after 60 mins; type: ADME, organism-based; design: dose 30 mg/kg, route oral; conditions: in vivo, 1 h; how it was run: as §1
[11] = Ratio of drug level in brain to plasma in mouse at 3 mg/kg, po after 60 mins; type: ADME, organism-based; design: dose 3 mg/kg, route oral
How it was run: (§2)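 Mice received single oral doses (3, 10 or 30 mg/kg). Plasma and brain levels were taken 60 min after dosing. Brain levels were expressed as nmol/g brain, and the b/p ratio was brain level over plasma level.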

[12] = Ratio of drug level in brain to plasma in mouse at 10 mg/kg, po after 60 mins; type: ADME, organism-based; design: dose 10 mg/kg, route oral; how it was run: as §2
[13] = Ratio of drug level in brain to plasma in mouse at 30 mg/kg, po after 60 mins; type: ADME, organism-based; design: dose 30 mg/kg, route oral; how it was run: as §2
[14] = Inhibition of choline transporter at 10 uM
[15] = Inhibition of choline transporter
Canis familiaris = experiment: Toxicity in anesthetized dog assessed as adverse effect up to 10 mg/kg; type: organism-based, Canis lupus familiaris; design: dose 10 mg/kg; conditions: in vivo
[16] = Cmax in anesthetized dog at 10 mg/kg; type: ADME, organism-based, Canis lupus familiaris; design: dose 10 mg/kg; conditions: in vivo
[17] = Cmax in dog at 3 mg/kg, po; type: ADME, organism-based, Canis lupus familiaris; design: dose 3 mg/kg, route oral; conditions: in vivo
How it was run: (§3)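 PK run with a 3 mg/kg oral dose and a 1 mg/kg IV dose; values are the mean of n = 3 animals.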

[18] = Half life in dog at 3 mg/kg, po; type: ADME, organism-based, Canis lupus familiaris; design: dose 3 mg/kg, route oral; conditions: in vivo; how it was run: as §3
[19] = Volume of distribution at steady state in dog at 1 mg/kg, iv; type: ADME, organism-based, Canis lupus familiaris; design: dose 1 mg/kg, route intravenous; conditions: in vivo, read-out: Vdss; how it was run: as §3
[20] = AUC (0 to infinity) in dog at 3 mg/kg, po; type: ADME, organism-based, Canis lupus familiaris; design: dose 3 mg/kg, route oral, time infinity; conditions: plasma; how it was run: as §3
[21] = Half life in rat at 3 mg/kg, po; type: ADME, organism-based; design: dose 3 mg/kg, route oral; conditions: in vivo; how it was run: as §3
[22] = Oral bioavailability in rat at 3 mg/kg; type: ADME, organism-based; conditions: in vivo; how it was run: as §3
[23] = Plasma clearance in dog at 1 mg/kg, iv; type: ADME, organism-based, Canis lupus familiaris; design: dose 1 mg/kg, route intravenous; how it was run: as §3
[24] = AUC (0 to infinity) in rat at 3 mg/kg, po; type: ADME, organism-based; design: time infinity, dose 3 mg/kg, route oral; conditions: plasma; how it was run: as §3
[25] = Cmax in rat at 3 mg/kg, po; type: ADME, organism-based; design: dose 3 mg/kg, route oral; conditions: in vivo; how it was run: as §3
[26] = Plasma clearance in rat at 1 mg/kg, iv; type: ADME, organism-based; design: dose 1 mg/kg, route intravenous; how it was run: as §3
[27] = Volume of distribution at steady state in rat at 1 mg/kg, iv; type: ADME, organism-based; design: dose 1 mg/kg, route intravenous; conditions: in vivo, read-out: Vdss; how it was run: as §3
Mu-type opioid receptor = Mu-type opioid receptor (Homo sapiens, UniProt P35372); experiment: Displacement of [3H]diprenorphin from human cloned mu opioid receptor expressed in CHO cells; type: cell-based
[28] = molecular target: Kappa-type opioid receptor (Homo sapiens, UniProt P41145); experiment: Displacement of [3H]U69593 from human cloned kappa opioid receptor expressed in CHO cells; type: cell-based
[29] = molecular target: Delta-type opioid receptor (Homo sapiens, UniProt P41143); experiment: Displacement of [3H]naltrindole from human cloned delta opioid receptor expressed in CHO cells; type: cell-based
[30] = molecular target: Voltage-gated inwardly rectifying potassium channel KCNH2 (Homo sapiens, UniProt Q12809); experiment: Displacement of [35S]MK499 from human ERG expressed in HEK293 cells overexpressing Ikr channel protein; type: cell-based
How it was run: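 Membranes from HEK 293 cells stably transfected with the hERG gene and expressing the I_Kr channel protein; [³⁵S]-radiolabeled MK499 displaced.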

[31] = Oral bioavailability in dog at 3 mg/kg; type: ADME, organism-based, Canis lupus familiaris; conditions: in vivo; how it was run: as §3
Mus musculus [32] = experiment: Reversal of ORL1 agonist-induced locomotor activity in mouse at 3 mg/kg, po after 60 mins; type: functional
How it was run: (§4)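 Mice dosed orally; ORL1 agonist then given to reduce locomotor activity, with activity monitored for 60 min. Result expressed as % reversal of the agonist-induced reduction in locomotor activity.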

Mus musculus [33] = experiment: Reversal of ORL1 agonist-induced locomotor activity in mouse at 10 mg/kg, po after 60 mins; type: functional; how it was run: as §4
Mus musculus [34] = experiment: Reversal of ORL1 agonist-induced locomotor activity in mouse at 30 mg/kg, po after 60 mins; type: functional; how it was run: as §4
Mus musculus [35] = experiment: Reversal of ORL1 agonist-induced locomotor activity in po dosed mouse after 60 mins; type: functional, organism-based
How it was run: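 Mice received oral doses of 3, 10 or 30 mg/kg against the locomotor-activity reduction produced by an ORL1 agonist, measured over 60 min. Results are expressed as % reversal of the agonist response.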

T1 sequence (P41146 whole entry): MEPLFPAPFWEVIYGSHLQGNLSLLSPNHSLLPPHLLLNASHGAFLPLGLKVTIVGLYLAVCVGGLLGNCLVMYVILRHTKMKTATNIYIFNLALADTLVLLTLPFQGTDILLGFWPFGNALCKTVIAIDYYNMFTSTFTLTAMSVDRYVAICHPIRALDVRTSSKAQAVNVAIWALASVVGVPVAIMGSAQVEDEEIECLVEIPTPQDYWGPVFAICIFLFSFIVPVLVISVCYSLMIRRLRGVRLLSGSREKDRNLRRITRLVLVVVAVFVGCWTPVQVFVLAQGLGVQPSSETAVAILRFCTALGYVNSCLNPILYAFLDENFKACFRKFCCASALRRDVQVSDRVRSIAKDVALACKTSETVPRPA
Chain of Voltage-gated inwardly rectifying potassium channel KCNH2 (Q12809 whole entry): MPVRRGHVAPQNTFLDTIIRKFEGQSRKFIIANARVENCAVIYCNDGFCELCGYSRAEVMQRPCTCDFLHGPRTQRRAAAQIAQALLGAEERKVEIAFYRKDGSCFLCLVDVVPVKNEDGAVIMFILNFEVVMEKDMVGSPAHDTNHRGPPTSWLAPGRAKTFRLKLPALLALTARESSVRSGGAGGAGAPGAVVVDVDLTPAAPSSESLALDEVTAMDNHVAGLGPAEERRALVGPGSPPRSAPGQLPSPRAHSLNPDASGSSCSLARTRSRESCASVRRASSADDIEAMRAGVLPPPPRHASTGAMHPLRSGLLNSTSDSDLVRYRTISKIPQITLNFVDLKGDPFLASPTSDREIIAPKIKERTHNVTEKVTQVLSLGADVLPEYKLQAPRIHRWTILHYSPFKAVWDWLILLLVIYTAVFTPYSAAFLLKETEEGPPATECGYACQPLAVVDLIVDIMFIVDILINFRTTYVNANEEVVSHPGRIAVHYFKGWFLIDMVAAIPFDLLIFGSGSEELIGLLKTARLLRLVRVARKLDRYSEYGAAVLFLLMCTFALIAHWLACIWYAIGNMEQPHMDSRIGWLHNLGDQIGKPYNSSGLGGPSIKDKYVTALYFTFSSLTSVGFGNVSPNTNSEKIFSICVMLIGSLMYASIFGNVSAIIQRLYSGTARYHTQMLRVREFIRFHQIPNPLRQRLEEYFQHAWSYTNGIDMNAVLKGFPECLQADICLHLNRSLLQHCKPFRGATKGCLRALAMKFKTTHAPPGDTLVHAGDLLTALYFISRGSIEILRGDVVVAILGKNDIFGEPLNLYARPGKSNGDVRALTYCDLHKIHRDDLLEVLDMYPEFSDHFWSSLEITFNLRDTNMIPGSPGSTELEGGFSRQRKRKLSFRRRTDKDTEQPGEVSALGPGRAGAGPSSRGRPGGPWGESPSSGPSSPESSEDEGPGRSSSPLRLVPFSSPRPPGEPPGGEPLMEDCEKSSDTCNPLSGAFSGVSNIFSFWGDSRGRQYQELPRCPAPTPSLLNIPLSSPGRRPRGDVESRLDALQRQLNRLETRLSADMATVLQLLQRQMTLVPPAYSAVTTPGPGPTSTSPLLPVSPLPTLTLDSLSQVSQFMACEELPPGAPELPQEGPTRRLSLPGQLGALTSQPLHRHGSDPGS
Chain of Delta-type opioid receptor (P41143 whole entry): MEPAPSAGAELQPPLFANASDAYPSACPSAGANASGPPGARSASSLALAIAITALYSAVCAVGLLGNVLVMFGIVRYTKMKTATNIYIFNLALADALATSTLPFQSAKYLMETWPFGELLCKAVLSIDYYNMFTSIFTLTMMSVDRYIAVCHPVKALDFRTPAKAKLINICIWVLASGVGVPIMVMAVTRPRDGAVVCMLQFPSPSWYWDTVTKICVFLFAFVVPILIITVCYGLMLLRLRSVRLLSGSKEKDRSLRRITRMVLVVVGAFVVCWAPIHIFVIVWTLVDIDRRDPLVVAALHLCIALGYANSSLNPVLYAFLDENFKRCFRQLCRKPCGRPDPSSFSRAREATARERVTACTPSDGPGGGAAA
Chain of Mu-type opioid receptor (P35372 whole entry): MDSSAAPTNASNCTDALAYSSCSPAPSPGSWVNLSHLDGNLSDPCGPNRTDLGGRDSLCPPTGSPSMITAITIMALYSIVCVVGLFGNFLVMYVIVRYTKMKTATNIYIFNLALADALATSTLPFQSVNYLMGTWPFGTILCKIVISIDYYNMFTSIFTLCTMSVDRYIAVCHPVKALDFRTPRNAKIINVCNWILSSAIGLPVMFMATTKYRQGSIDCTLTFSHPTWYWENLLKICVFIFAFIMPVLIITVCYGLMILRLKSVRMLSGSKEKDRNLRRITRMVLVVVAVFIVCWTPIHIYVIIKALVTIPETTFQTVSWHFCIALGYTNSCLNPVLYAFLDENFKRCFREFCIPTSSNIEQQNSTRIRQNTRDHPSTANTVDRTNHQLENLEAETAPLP
Chain of Kappa-type opioid receptor (P41145 whole entry): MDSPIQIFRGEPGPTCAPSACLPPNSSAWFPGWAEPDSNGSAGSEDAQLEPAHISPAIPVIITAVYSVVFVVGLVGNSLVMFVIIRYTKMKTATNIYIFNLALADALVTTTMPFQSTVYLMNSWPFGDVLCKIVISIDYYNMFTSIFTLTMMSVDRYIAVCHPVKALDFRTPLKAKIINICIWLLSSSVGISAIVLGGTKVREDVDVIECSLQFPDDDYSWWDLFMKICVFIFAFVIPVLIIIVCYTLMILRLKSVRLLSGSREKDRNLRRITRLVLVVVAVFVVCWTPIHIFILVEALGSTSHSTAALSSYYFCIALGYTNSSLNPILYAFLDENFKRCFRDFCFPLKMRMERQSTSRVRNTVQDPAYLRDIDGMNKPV

Cc1c(CN[C@H]2CC[C@@H](F)C2)nn(CCO)c1-c1cc(F)cc(F)c1
IC50 (Nociceptin receptor [1]): 15 nM | logD [2]: 1.3

CC(=O)Cn1nc(CN[C@H]2CC[C@@H](F)C2)c(C)c1-c1cc(F)cc(F)c1
IC50 (Nociceptin receptor [1]): 12 nM | logD [2]: 1.4

Cc1c(CN[C@H]2CC[C@@H](F)C2)nn(C)c1-c1ccc(F)c(F)c1
IC50 (Nociceptin receptor [1]): 6.4 nM | IC50 (Nociceptin receptor [3]): 6.5 nM

Cc1ncc(-c2c(C)c(CN[C@H]3CC[C@@H](F)C3)nn2C)cc1F
IC50 (Nociceptin receptor [1]): 4.3 nM | IC50 (Nociceptin receptor [3]): 2.2 nM | remaining at 0.5 h [4]: 25%

CCn1nc(CN[C@H]2CC[C@@H](F)C2)c(C)c1-c1cnc(C)c(F)c1
IC50 (Nociceptin receptor [1]): 2 nM | IC50 (Nociceptin receptor [3]): 0.61 nM

Cc1c(CN[C@H]2CC[C@@H](F)C2)nn(C)c1-c1cc(F)cc(F)c1
IC50 (Nociceptin receptor [1]): 3.1 nM | IC50 (Nociceptin receptor [3]): 2.5 nM | remaining at 0.5 h [4]: 56% | logD [2]: 1.9

Cc1c(CN[C@H]2CC[C@@H](F)C2)nn(C)c1-c1cc(F)c(F)c(F)c1
IC50 (Nociceptin receptor [1]): 15 nM | IC50 (Nociceptin receptor [3]): 13 nM

Cc1c(CN[C@H]2CC[C@@H](F)C2)nn(CCC#N)c1-c1cc(F)cc(F)c1
concentration (Mus musculus [5]): 16 nM | concentration (Mus musculus [6]): 315 nM | concentration (Mus musculus [7]): 1630 nM | Drug uptake (Brain [8]): 0.035 nmol/g | Drug uptake (Brain [9]): 0.516 nmol/g | Drug uptake (Brain [10]): 3.02 nmol/g | Kp at 1 h [11]: 3.42 | Kp at 1 h [12]: 1.62 | Kp at 1 h [13]: 1.84 | inhibition [14]: 50% | IC50 [15]: 3700 nM | Activity (Canis familiaris): Non-toxic | Cmax [16]: 9700 nM | Cmax [17]: 2600 nM | half-life [18]: 2.8 h | Vd [19]: 3.5 L/kg | AUC(0-inf) [20]: 1.3 µM·h | half-life [21]: 0.7 h | bioavailability [22]: 21% | clearance [23]: 37 mL/min/kg | AUC(0-inf) [24]: 0.3 µM·h | Cmax [25]: 400 nM | clearance [26]: 83 mL/min/kg | Vd [27]: 5.2 L/kg | remaining at 0.5 h [4]: 77% | logD [2]: 1.5 | IC50 (Mu-type opioid receptor): > 10000 nM | IC50 [28]: 9800 nM | IC50 [29]: > 10000 nM | IC50 [30]: 9500 nM | bioavailability [31]: 62% | Activity (Mus musculus [32]): 17% | Activity (Mus musculus [33]): 81% | Activity (Mus musculus [34]): 112% | Activity (Mus musculus [35]): Dose-dependent effect

Cc1ncc(-c2[nH]nc(CN[C@H]3CC[C@@H](F)C3)c2C)cc1F
IC50 (Nociceptin receptor [1]): 9.9 nM | IC50 (Nociceptin receptor [3]): 7.8 nM | remaining at 0.5 h [4]: 21%

Cc1c(CN[C@H]2CC[C@@H](F)C2)nn(C)c1-c1cc(F)cc(Cl)c1
IC50 (Nociceptin receptor [1]): 17 nM

Cc1c(CN[C@H]2CC[C@@H](F)C2)nn(C)c1-c1cc(F)cc(C(F)(F)F)c1
IC50 (Nociceptin receptor [1]): 210 nM

COCc1c(CN[C@H]2CC[C@@H](F)C2)nn(C)c1-c1cc(F)cc(F)c1
IC50 (Nociceptin receptor [1]): 1.4 nM | IC50 (Nociceptin receptor [3]): 1 nM | remaining at 0.5 h [4]: 39%

Cc1ncc(-c2c(C)c(CN[C@H]3CC[C@@H](F)C3)nn2-c2ncccc2Cl)cc1F
bioavailability [22]: 3.2% | remaining at 0.5 h [4]: 39%

Cc1c(CN[C@H]2CC[C@@H](F)C2)nn(CCS(C)(=O)=O)c1-c1cc(F)cc(F)c1
IC50 (Nociceptin receptor [1]): 33 nM | logD [2]: < 1

Cn1nc(CN[C@H]2CC[C@@H](F)C2)c(Cl)c1-c1cc(F)cc(F)c1
IC50 (Nociceptin receptor [1]): 9.3 nM | IC50 (Nociceptin receptor [3]): 2.5 nM | remaining at 0.5 h [4]: 40%
